Experimental data from ChEMBL document CHEMBL2034974, “Design, synthesis and structure-activity relationships of new triazole derivatives containing N-substituted phenoxypropylamino side chains” (2012).
Converted amounts (≈) assume the structure as drawn.

Tests used:
Format in all cases: functional
Candida tropicalis = test: Antifungal activity against Candida tropicalis after 24 hrs by serial dilution method
Method in brief: (§1)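 NCCLS broth microdilution in 96-well plates, with ATCC or clinical isolate strains. Medium was RPMI 1640 buffered with 0.165 M MOPS, and compounds were dissolved in DMSO and serially diluted in medium. Yeasts were incubated at 35 °C and growth was read at 24 h. MIC80 was taken as the lowest concentration giving ≥80% growth inhibition versus the drug-free control.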

Pichia kudriavzevii = test: Antifungal activity against Candida krusei after 24 hrs by serial dilution method; method in brief: as §1
Cryptococcus neoformans = test: Antifungal activity against Cryptococcus neoformans after 72 hrs by serial dilution method
Method in brief: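 Cryptococcus yeast, ATCC or clinical isolate, tested by NCCLS serial dilution in 96-well plates with RPMI 1640 plus 0.165 M MOPS. Compounds were dissolved in DMSO and serially diluted in medium. Incubation was at 35 °C with MIC80 read at 72 h, defined as the lowest concentration giving ≥80% growth inhibition relative to control.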

Trichophyton rubrum = test: Antifungal activity against Trichophyton rubrum by serial dilution method
Method in brief: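 Dermatophyte, ATCC or clinical isolate, tested by NCCLS serial-dilution microtest in RPMI 1640 buffered with 0.165 M MOPS. Compounds were dissolved in DMSO and diluted serially in medium, and incubation was at 28 °C. The endpoint was MIC80, the lowest concentration reducing turbidity to ≥80% inhibition of control growth.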

Candida albicans = test: Antifungal activity against Candida albicans after 24 hrs by serial dilution method; method in brief: as §1
Candida parapsilosis = test: Antifungal activity against Candida parapsilosis after 24 hrs by serial dilution method; conditions: Lodderomyces parapsilosis; method in brief: as §1

Compound	MIC80 (Candida tropicalis) [µg/mL]	MIC80 (Pichia kudriavzevii) [µg/mL]	MIC80 (Cryptococcus neoformans) [µg/mL]	MIC80 (Trichophyton rubrum) [µg/mL]	MIC80 (Candida albicans) [µg/mL]	MIC80 (Candida parapsilosis) [µg/mL]
CCCN(CCCOc1ccc(Br)cc1)CC(O)(Cn1cncn1)c1ccc(F)cc1F (racemic)	2 (≈ 3.93 µM)	4 (≈ 7.85 µM)	4 (≈ 7.85 µM)	8 (≈ 15.7 µM)	2 (≈ 3.93 µM)	> 64
Cc1ccc(CN(CCCOc2ccc(Br)cc2)CC(O)(Cn2cncn2)c2ccc(F)cc2F)cc1 (racemic)	8 (≈ 14 µM)	8 (≈ 14 µM)	64 (≈ 112 µM)	64 (≈ 112 µM)	4 (≈ 7 µM)	0.5 (≈ 0.875 µM)
CCN(CCCOc1ccc(Br)cc1)CC(O)(Cn1cncn1)c1ccc(F)cc1F (racemic)	1 (≈ 2.02 µM)	4 (≈ 8.07 µM)	1 (≈ 2.02 µM)	2 (≈ 4.04 µM)	0.5 (≈ 1.01 µM)	2 (≈ 4.04 µM)
CC(C)CN(CCCOc1ccc(Br)cc1)CC(O)(Cn1cncn1)c1ccc(F)cc1F (racemic)	8 (≈ 15.3 µM)	4 (≈ 7.64 µM)	16 (≈ 30.6 µM)	8 (≈ 15.3 µM)	4 (≈ 7.64 µM)	8 (≈ 15.3 µM)
Cc1ccc(CN(CCCOc2ccccc2)CC(O)(Cn2cncn2)c2ccc(F)cc2F)cc1 (racemic)	8 (≈ 16.2 µM)	4 (≈ 8.12 µM)	4 (≈ 8.12 µM)	16 (≈ 32.5 µM)	8 (≈ 16.2 µM)	8 (≈ 16.2 µM)
CCCCN(CCCOc1ccc(Br)cc1)CC(O)(Cn1cncn1)c1ccc(F)cc1F (racemic)	4 (≈ 7.64 µM)	4 (≈ 7.64 µM)	4 (≈ 7.64 µM)	16 (≈ 30.6 µM)	2 (≈ 3.82 µM)	4 (≈ 7.64 µM)
CCC(C)n1ncn(-c2ccc(N3CCN(c4ccc(OCC5COC(Cn6cncn6)(c6ccc(Cl)cc6Cl)O5)cc4)CC3)cc2)c1=O (centres undefined) [ITRACONAZOLE]	< 0.125	1 (≈ 1.42 µM)	0.5 (≈ 0.709 µM)	0.125 (≈ 0.177 µM)	0.125 (≈ 0.177 µM)	4 (≈ 5.67 µM)
OC(CNCCCOc1ccc(Br)cc1)(Cn1cncn1)c1ccc(F)cc1F (racemic)	< 0.125	< 0.125	1 (≈ 2.14 µM)	0.5 (≈ 1.07 µM)	0.0313 (≈ 0.067 µM)	0.5 (≈ 1.07 µM)
COC(=O)CN(CCCOc1ccccc1)CC(O)(Cn1cncn1)c1ccc(F)cc1F (racemic)	8 (≈ 17.4 µM)	4 (≈ 8.69 µM)	16 (≈ 34.7 µM)	2 (≈ 4.34 µM)	2 (≈ 4.34 µM)	> 64
CCCN(CCCOc1ccccc1)CC(O)(Cn1cncn1)c1ccc(F)cc1F (racemic)	16 (≈ 37.2 µM)	1 (≈ 2.32 µM)	1 (≈ 2.32 µM)	4 (≈ 9.29 µM)	1 (≈ 2.32 µM)	32 (≈ 74.3 µM)
OC(CN(CCCOc1ccc(Br)cc1)Cc1ccccc1)(Cn1cncn1)c1ccc(F)cc1F (racemic)	8 (≈ 14.4 µM)	4 (≈ 7.18 µM)	16 (≈ 28.7 µM)	4 (≈ 7.18 µM)	2 (≈ 3.59 µM)	32 (≈ 57.4 µM)
OC(Cn1cncn1)(Cn1cncn1)c1ccc(F)cc1F [FLUCONAZOLE]	1 (≈ 3.27 µM)	4 (≈ 13.1 µM)	2 (≈ 6.53 µM)	1 (≈ 3.27 µM)	0.5 (≈ 1.63 µM)	1 (≈ 3.27 µM)
CCOC(=O)CN(CCCOc1ccc(Br)cc1)CC(O)(Cn1cncn1)c1ccc(F)cc1F (racemic)	16 (≈ 28.9 µM)	32 (≈ 57.8 µM)	32 (≈ 57.8 µM)	16 (≈ 28.9 µM)	4 (≈ 7.23 µM)	16 (≈ 28.9 µM)
COC(=O)CN(CCCOc1ccc(Br)cc1)CC(O)(Cn1cncn1)c1ccc(F)cc1F (racemic)	4 (≈ 7.42 µM)	4 (≈ 7.42 µM)	8 (≈ 14.8 µM)	8 (≈ 14.8 µM)	2 (≈ 3.71 µM)	64 (≈ 119 µM)
CCOC(=O)CN(CCCOc1ccccc1)CC(O)(Cn1cncn1)c1ccc(F)cc1F (racemic)	8 (≈ 16.9 µM)	4 (≈ 8.43 µM)	8 (≈ 16.9 µM)	8 (≈ 16.9 µM)	2 (≈ 4.21 µM)	> 64
C=CCN(CCCOc1ccc(Br)cc1)CC(O)(Cn1cncn1)c1ccc(F)cc1F (racemic)	1 (≈ 1.97 µM)	2 (≈ 3.94 µM)	4 (≈ 7.88 µM)	8 (≈ 15.8 µM)	2 (≈ 3.94 µM)	16 (≈ 31.5 µM)
OC(CN(CCCOc1ccccc1)Cc1ccccc1)(Cn1cncn1)c1ccc(F)cc1F (racemic)	8 (≈ 16.7 µM)	8 (≈ 16.7 µM)	16 (≈ 33.4 µM)	16 (≈ 33.4 µM)	2 (≈ 4.18 µM)	64 (≈ 134 µM)
CC(C)(C)OC(=O)CN(CCCOc1ccccc1)CC(O)(Cn1cncn1)c1ccc(F)cc1F (racemic)	8 (≈ 15.9 µM)	8 (≈ 15.9 µM)	> 64	64 (≈ 127 µM)	4 (≈ 7.96 µM)	> 64
CN(CCCOc1ccccc1)CC(O)(Cn1cncn1)c1ccc(F)cc1F (centres undefined)	< 0.125	0.5 (≈ 1.24 µM)	1 (≈ 2.48 µM)	1 (≈ 2.48 µM)	0.0125 (≈ 0.0311 µM)	0.125 (≈ 0.311 µM)
CN(CCCOc1ccc(Br)cc1)CC(O)(Cn1cncn1)c1ccc(F)cc1F (centres undefined)	2 (≈ 4.16 µM)	2 (≈ 4.16 µM)	1 (≈ 2.08 µM)	2 (≈ 4.16 µM)	0.5 (≈ 1.04 µM)	1 (≈ 2.08 µM)
OC(CNCCCOc1ccccc1)(Cn1cncn1)c1ccc(F)cc1F (racemic)	< 0.125	< 0.125	1 (≈ 2.57 µM)	2 (≈ 5.15 µM)	0.0625 (≈ 0.161 µM)	0.5 (≈ 1.29 µM)
OC(CN(CCCOc1ccc(Br)cc1)Cc1ccc(F)cc1)(Cn1cncn1)c1ccc(F)cc1F (racemic)	8 (≈ 13.9 µM)	8 (≈ 13.9 µM)	32 (≈ 55.6 µM)	16 (≈ 27.8 µM)	4 (≈ 6.95 µM)	2 (≈ 3.48 µM)
C#CCN(CCCOc1ccc(Br)cc1)CC(O)(Cn1cncn1)c1ccc(F)cc1F (racemic)	8 (≈ 15.8 µM)	8 (≈ 15.8 µM)	8 (≈ 15.8 µM)	8 (≈ 15.8 µM)	0.5 (≈ 0.989 µM)	32 (≈ 63.3 µM)
C=CCN(CCCOc1ccccc1)CC(O)(Cn1cncn1)c1ccc(F)cc1F (racemic)	1 (≈ 2.33 µM)	1 (≈ 2.33 µM)	2 (≈ 4.67 µM)	1 (≈ 2.33 µM)	0.25 (≈ 0.583 µM)	64 (≈ 149 µM)
CCN(CCCOc1ccccc1)CC(O)(Cn1cncn1)c1ccc(F)cc1F (racemic)	0.5 (≈ 1.2 µM)	1 (≈ 2.4 µM)	1 (≈ 2.4 µM)	1 (≈ 2.4 µM)	0.0313 (≈ 0.0752 µM)	2 (≈ 4.8 µM)
C#CCN(CCCOc1ccccc1)CC(O)(Cn1cncn1)c1ccc(F)cc1F (racemic)	4 (≈ 9.38 µM)	1 (≈ 2.34 µM)	4 (≈ 9.38 µM)	4 (≈ 9.38 µM)	0.25 (≈ 0.586 µM)	8 (≈ 18.8 µM)
CCCCN(CCCOc1ccccc1)CC(O)(Cn1cncn1)c1ccc(F)cc1F (racemic)	8 (≈ 18 µM)	1 (≈ 2.25 µM)	4 (≈ 9 µM)	8 (≈ 18 µM)	2 (≈ 4.5 µM)	16 (≈ 36 µM)
CC(C)(C)OC(=O)CN(CCCOc1ccc(Br)cc1)CC(O)(Cn1cncn1)c1ccc(F)cc1F (racemic)	16 (≈ 27.5 µM)	4 (≈ 6.88 µM)	64 (≈ 110 µM)	64 (≈ 110 µM)	4 (≈ 6.88 µM)	64 (≈ 110 µM)
OC(CN(CCCOc1ccccc1)Cc1ccc(F)cc1)(Cn1cncn1)c1ccc(F)cc1F (racemic)	8 (≈ 16.1 µM)	8 (≈ 16.1 µM)	8 (≈ 16.1 µM)	32 (≈ 64.4 µM)	4 (≈ 8.06 µM)	16 (≈ 32.2 µM)
